Screening results (PubChem)
hiPSC survival – enhancers of single-cell hiPSC survival, primary screen, ATPlite luminescence | 360,000 compounds, 0.044% hits | survival enhancement, % at 20 µM | 100% = ROCK inhibitor wells, 0% = DMSO; in the data active = survival enhancement above about 18%;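 note: cells exposed to compounds for 16 hours before the ATP read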
SENP1 inh – human SENP1 catalytic domain inhibitors, primary screen, biochemical, FRET, uHTS; Sentrin-specific protease 1 (Homo sapiens), Q9P0U3; recombinant SENP1 catalytic domain, CyPet-SUMO1-YPet FRET cleavage; inhibition, % at 10 µM; 360,000 compounds, 0.21% hits; AID 624204, 2012;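 active = inhibition at least 30% at 10 µM, raw YFP signal under a set limit, fluorescence ratio 0.5 to 1.5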;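 note: 0% = enzyme with DMSO and 100% = no enzyme wells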
Target sequence (Q9P0U3 419-644 limits assumed): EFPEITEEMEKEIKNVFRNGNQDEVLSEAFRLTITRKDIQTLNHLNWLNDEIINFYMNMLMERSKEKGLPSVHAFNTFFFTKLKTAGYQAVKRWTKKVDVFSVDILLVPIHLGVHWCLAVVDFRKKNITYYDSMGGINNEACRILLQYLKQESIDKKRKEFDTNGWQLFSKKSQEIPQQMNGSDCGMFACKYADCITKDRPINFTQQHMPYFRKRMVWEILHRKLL
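Test system: hSENP1 catalytic domain, recombinant; Amount: 20 pM final SENP1 enzyme; Medium: Tris pH 8 buffer plus EDTA, NaCl, BME, BSA, NP40, catalase; Schedule: 50 min enzyme reaction, room temperature, light-protected; Technique: FRET fluorescence in CFP and YFP emission channels; Controls: no-enzyme wells low, DMSO-plus-enzyme wells high control.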
H9c2 protect – cardioprotection against H2O2-induced cell death, primary screen, uHTS, H9c2 cells, ATPLite luminescence. H9c2 cardiomyocytes, H2O2 injury protection, 2 h. 360,000 compounds, 0.63% hits. AID 588492, 2011. protection from H2O2 cell death, % at 20 µM;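 active = compounds giving at least 50% protection of heart cells from peroxide-induced death in the single-dose screen, raw or plate-pattern-corrected value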;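 note: 0% = DMSO wells with peroxide and 100% = DMSO wells without peroxide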
FAS TE block – FAS thioesterase domain inhibitors, primary screen, biochemical, fluorescence intensity, uHTS; 360,000 compounds, 0.67% hits; inhibition, % at 15 µM; Fatty acid synthase (Homo sapiens), P49327; recombinant FAS-TE, OMFH fluorogenic substrate, fluorescence endpoint; AID 602261, 2012;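 active = compounds whose normalised, plate-corrected inhibition of enzyme fluorescence in the single-dose primary screen is 50% or more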;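 note: 0% = DMSO with enzyme and 100% = substrate without enzyme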
Arrestin-AP2 inh – inhibitors of beta-arrestin/AP2 binding, primary screen, biochemical, GPCR trafficking, flow cytometry; beta-arrestin 1 C-terminal peptide binding to AP2 beta2-adaptin appendage (human); FITC-arrestin peptide / GST-AP2 beads; AP2 beta2 appendage carries R879A mutation; inhibition, % at 10 µM; 340,000 compounds, 0.31% hits; AID 504490, 2011;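 active = inhibition above a set limit, near 3 SD of compounds lacking own fluorescence, cut at about 54% in these data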;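 note: plate controls were DMSO wells for no effect and 5 µM unlabelled arrestin peptide for full effect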
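System: GST-AP2 R879A glutathione beads; medium: PBS, Tween 20 0.05%, BSA 0.1%; reagent: fluorescein-tagged arrestin peptide at 50 nM final; schedule: pre-incubation 12 min, peptide binding 1 h, room temperature; detection: flow cytometry, FL1 (488/535 nm); read-out: inhibition as reduced fluorescein signal on beads, percent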
NR3A LBD binder – binders of NR3A ligand-binding domain, primary screen, biophysical, differential scanning fluorimetry, uHTS; Glutamate receptor ionotropic, NMDA 3A (GRIN3A) ligand-binding domain; NR3A LBD differential scanning fluorimetry, Tm shift; 0% = protein alone, 100% = glycine-bound protein; Tm shift relative to glycine control, % at 25 µM; 340,000 compounds, 2.5% hits; AID 1259313, 2017;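 active = melting temperature shift of at least 10% of the positive control shift, at one fixed dose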
FAS-TE conf – FAS thioesterase domain inhibitors, confirmation, biochemical, fluorescence intensity, single concentration; 2,300 compounds, 45% hits; recombinant FAS-TE, OMFH fluorogenic substrate; shares compounds with FAS TE block; inhibition, % at 15 µM;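 active = compounds inhibiting the enzyme by at least 50% at 15 µM in any one of the replicates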;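 note: 0% = enzyme with DMSO only and 100% = wells lacking enzyme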
SENP1 inh conf – human SENP1 catalytic domain inhibitors, confirmation, biochemical, FRET endpoint, single concentration; shares compounds with SENP1 inh; recombinant SENP1, CyPet-SUMO1-YPet FRET cleavage; inhibition, % at 10 µM; 520 compounds, 34% hits; AID 651678, 2012; in the data active = inhibition mostly above about 35%, no sharp cut-off; inactive = mostly below about 32%;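 note: 0% = enzyme with DMSO and 100% = no enzyme control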
SENP1 kin conf – human SENP1 catalytic domain inhibitors, confirmation, biochemical, kinetic FRET, single concentration; shares compounds with SENP1 inh; recombinant SENP1, CyPet-SUMO1-YPet FRET kinetic cleavage; inhibition, % at 10 µM; 520 compounds, 26% hits; AID 651690, 2012; in the data active = inhibition mostly above about 32%, no sharp cut-off; inactive = mostly below about 29%;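 note: 0% = DMSO with enzyme and 100% = no enzyme substrate only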
Numbers without * were called inactive; · = no result given. Shown are actives, neighbours in structure and some others; about 4% of the full set was active somewhere.

SMILES | hiPSC survival | SENP1 inh | H9c2 protect | FAS TE block | Arrestin-AP2 inh | NR3A LBD binder | FAS-TE conf | others
O=C(NCCc1ccccc1C(F)(F)F)c1cc(COc2ccccc2)on1 | 1 | 1 | -8 | 22 | · | · | ·
CN(C)c1cccc2c(S(=O)(=O)N3CCOCC3)cccc12 | -3 | 41* | 6 | -3 | -3 | 0 | · | SENP1 inh conf=10;SENP1 kin conf=11
Cc1ccc(-c2csc3nc(-c4ccncc4)[nH]c(=O)c23)cc1 | 0 | 43* | -14 | -12 | -19 | 1 | · | SENP1 inh conf=40*;SENP1 kin conf=31
Cc1ccsc1/C=N/NC(=O)c1nnn(-c2nonc2N)c1CN(C)c1ccccc1 | -1 | 0 | 2 | 18 | 0 | 2 | ·
COc1ccc(-c2ccc3c(c2)S(=O)(=O)c2cccc(C(=O)NCc4cc(C)oc4C(F)(F)F)c2C3=O)cc1OC | -2 | 59* | -14 | -16 | -14 | -9 | · | SENP1 inh conf=44*;SENP1 kin conf=34*
COCCNC(=O)C1(C)CCCN(Cc2sc(C)nc2C)C1 (centres undefined) | -3 | 0 | 1 | -6 | · | · | ·
C[C@H]1COc2cccc(N3CCC[C@@H]3CO)c2S(=O)(=O)N1 | 1 | 1 | · | -8 | · | · | ·
O=C(Nn1c(C2CCCCC2)nc2ccccc2c1=O)c1ccc([N+](=O)[O-])cc1Cl | 1 | 0 | -3 | 62* | 5 | 1 | 43*
COc1ccccc1-n1cc(C(=O)c2cc(Cl)ccc2O)cc(C#N)c1=O | -2 | 46* | -3 | 6 | 31 | -7 | · | SENP1 inh conf=39*;SENP1 kin conf=29
COc1ccc(NC(=O)CC#N)cc1OC | -1 | 53* | 14 | -10 | 10 | 2 | · | SENP1 inh conf=-4;SENP1 kin conf=1
CC(C)C[C@@H](CN1CCC[C@H]1CN1C(=O)C(=O)NC[C@@H]1Cc1ccccc1)N1C[C@H](Cc2ccc(O)cc2)N(CC2CCCCCC2)C(=O)C1=O | 0 | 1 | · | 37 | · | · | ·
CN1CCN(S(=O)(=O)c2cc([N+](=O)[O-])ccc2N2CCCCCC2)CC1 | 3 | 3 | -3 | 4 | 2 | 1 | ·
CC(C)CNc1ncnc2c1ncn2[C@H]1CN(CCc2ccccc2)C[C@@H](CO)O1 | -2 | -3 | -2 | -3 | · | · | ·
O=C(Nn1c(C2CCCCC2)nc2ccccc2c1=O)c1ccc(Cl)c([N+](=O)[O-])c1 | 0 | -2 | -16 | 57* | 12 | 3 | 60*
CCOc1ccccc1C(=O)NCC(=O)N(C)CC(=O)Nc1ccc(N2CCOCC2)cc1 | -1 | 1 | 4 | -6 | · | · | ·
O=C(Cn1nc(-c2ccco2)ccc1=O)Nc1ccc(Cl)c(Cl)c1 | 1 | 1 | -1 | 59* | -7 | -2 | 36*
COc1cc(/C=C2\CC/C(=C\c3cc(OC)c(OC)c(OC)c3)C2=O)cc(OC)c1OC | -4 | -29 | 29 | -5 | -7 | -3 | ·
CN1OC[C@@H]2CN(C(=O)c3cccc4ccccc34)[C@H](c3ccccc3Br)C[C@@H]21 | 5 | 1 | 3 | -6 | · | · | ·
Cc1ccc(NC(=O)c2nc[nH]c2C(=O)NCCN(CCNC(=O)c2[nH]cnc2C(=O)Nc2ccc(C)cc2)CCNC(=O)c2[nH]cnc2C(=O)Nc2ccc(C)cc2)cc1 | -1 | 2 | 15 | 54* | 0 | 16* | 18
CC(c1ccco1)N(C(=O)c1cccs1)c1ccccn1 (centres undefined) | 0 | 30* | -6 | -4 | 40 | -1 | · | SENP1 inh conf=-6;SENP1 kin conf=6
CC(C)(C)c1ccc(/C=N/NC(=S)NC2CCCCC2)cc1 | -2 | 4 | -32 | 53* | 19 | -5 | 45*
Cc1c(OCC(=O)NC(Cc2ccc(Cl)cc2)C(=O)O)ccc2c(-c3ccccc3)cc(=O)oc12 (centres undefined) | 3 | 1 | 4 | 55* | 14 | -10 | 62*
O=C(CCC(=O)Nc1cccc([N+](=O)[O-])c1)N/N=C/c1cccs1 | 3 | 3 | 4 | 18 | -3 | -1 | ·
O=C(NCc1cccc(C(F)(F)F)c1)c1ccc2sc(C3=C[C@@H](O)[C@@H](O)[C@@H](CO)O3)nc2c1 | 8 | -4 | 2 | -12 | · | · | ·
CC(C)(C)c1ccc(C(=O)N/C(=C\c2cccc([N+](=O)[O-])c2)C(=O)Nc2cccc(C(=O)O)c2)cc1 | 0 | 1 | -9 | 83* | 38 | -4 | 88*
SMILES | hiPSC survival | SENP1 inh | H9c2 protect | FAS TE block | Arrestin-AP2 inh | NR3A LBD binder | FAS-TE conf | others
COCCOc1ccc(C(F)(F)F)cc1NC(=O)Cc1ccc(S(=O)(=O)N2CCOCC2)s1 | 0 | -7 | -8 | 65* | -1 | -3 | 69*
C/C=C/c1cccc(-c2nc(C(=O)NC3Cc4ccccc4C3)cc3c2[C@@H](CCO)N(C(C)=O)C3)c1 | 0 | 3 | · | -3 | · | · | ·
CN(C(=O)COC(=O)C12CC3CC(CC(Cl)(C3)C1)C2)c1ccccc1 | 4 | 1 | 0 | 26 | -3 | 1 | ·
CCCCn1nnnc1C(c1ccccc1)N1CCCN(Cc2ccc(F)cc2)CC1 (centres undefined) | -1 | 0 | · | 2 | · | · | ·
Oc1ccc2ccccc2c1CNc1ccccc1 | -1 | -12 | 1 | -2 | 43 | -9 | ·
CC1(C(=O)NS(=O)(=O)c2ccc(F)cc2F)CCN1C(=O)C1(c2ccc(Cl)cc2)CCC1 (centres undefined) | -2 | 0 | 12 | -10 | · | · | ·
Cc1ccc(NC(=O)Nc2nnc([C@H]3C[C@H](O)[C@@H](CO)O3)s2)cc1 | -2 | 0 | 0 | -6 | · | · | ·
O=C(O)c1ccccc1C(=O)Nc1ccccc1NC(=O)c1ccccc1C(=O)O | 1 | 88* | 2 | -5 | -10 | 3 | · | SENP1 inh conf=-7;SENP1 kin conf=-1
CN(C)NC(=S)Nc1ccc2nc(-c3ccccn3)c(-c3ccccn3)nc2c1 | 1 | 59* | 6 | -4 | 4 | 0 | · | SENP1 inh conf=38*;SENP1 kin conf=31
